Tests used:
[1] = Free radical scavenging assessed as color reduction of DPPH; format: functional
Procedure, shortened: (§1)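 DPPH (0.5 mM in ethanol, 1 part) mixed with antioxidant in ethanol/H2O 1:1 (4 parts; 1.25 × 10⁻⁶ to 1.25 × 10⁻³ M solutions); DPPH in reaction 10⁻⁴ M. Room temperature, 20 min; decolorization read at 516 nm. EC50 = concentration giving 50% of blank absorbance, from dose-response curve; mean ± SD of triplicates.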

[2] = Compound was evaluated for its partition between n-octanol and water(pH 7); format: physicochemical; details: buffer
Procedure, shortened: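 100 mM stock in DMSO diluted to 1 mM in 50 mM potassium phosphate buffer (pH 7.0); 5 mL aqueous solution mixed and partitioned with 5 mL n-octanol. Compound in the octanol phase quantified by HPLC (UV 240 nm). Mean ± SD, n = 6.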

[3] = Free radical scavenging assessed as 50% reduction in DPPH absorbance (516 nm); format: functional; procedure, shortened: as §1

| Compound | Scavenging activity [1] [%] | Distribution percent [2] | EC50 [3] |
| --- | --- | --- | --- |
| O=C1C(OP(=O)(O)O)=C(O)O[C@@H]1[C@@H](O)CO | 1.5 | – | – |
| CCCCCC(=O)OC[C@H](O)[C@H]1OC(O)=C(O[C@@H]2OC(CO)[C@@H](O)C(O)[C@@H]2O)C1=O (stereo partly specified) | 73.8 | 8.7 | 5.4 10uM |
| CCCCCCCCCCCCCC(=O)OC[C@H](O)[C@H]1OC(O)=C(O[C@@H]2OC(CO)[C@@H](O)C(O)[C@@H]2O)C1=O (stereo partly specified) | 74.1 | 87 | 4.4 10uM |
| CCCC(=O)OC[C@H](O)[C@H]1OC(O)=C(O[C@@H]2OC(CO)[C@@H](O)C(O)[C@@H]2O)C1=O (stereo partly specified) | 69.2 | 4 | 5.9 10uM |
| VITAMIN E [listing 1 of 2 here] | – | – | 1.9 10uM |
| CCCCCCCCCCCC(=O)OC[C@H](O)[C@H]1OC(O)=C(O[C@@H]2OC(CO)[C@@H](O)C(O)[C@@H]2O)C1=O (stereo partly specified) | 76.2 | 83.8 | 4.6 10uM |
| CCCCCCCCCC(=O)OC[C@H](O)[C@H]1OC(O)=C(O[C@@H]2OC(CO)[C@@H](O)C(O)[C@@H]2O)C1=O (stereo partly specified) | 73.6 | 76.6 | 4.2 10uM |
| O=C1C(O[C@@H]2OC(CO)[C@@H](O)C(O)[C@@H]2O)=C(O)O[C@@H]1[C@@H](O)CO (stereo partly specified) | 68.9 | 0 | 6.1 10uM |
| VITAMIN E [listing 2 of 2 here] | 90.9 | – | – |
| CCCCCCCCCCCCCCCCCC(=O)OC[C@H](O)[C@H]1OC(O)=C(O[C@@H]2OC(CO)[C@@H](O)C(O)[C@@H]2O)C1=O (stereo partly specified) | 77.5 | 84.6 | 4.4 10uM |
| CCCCCCCCCCCCCCCC(=O)OC[C@H](O)[C@H]1OC(O)=C(OC(=O)CCCCCCCCCCCCCCC)C1=O | 23.7 | – | – |
| CCCCCCCC(=O)OC[C@H](O)[C@H]1OC(O)=C(O[C@@H]2OC(CO)[C@@H](O)C(O)[C@@H]2O)C1=O (stereo partly specified) | 76.6 | 43.4 | 5.7 10uM |
| O=C1O[C@H]([C@@H](O)CO)C(O)=C1O [ASCORBIC ACID] | 94.3 | 0.7 | 2.2 10uM |
| CCCCCCCCCCCCCCCC(=O)OC[C@H](O)[C@H]1OC(O)=C(O[C@@H]2OC(CO)[C@@H](O)C(O)[C@@H]2O)C1=O (stereo partly specified) | 76.4 | 87.3 | 4.1 10uM |
| O=C1C(OS(=O)(=O)O)=C(O)O[C@@H]1[C@@H](O)CO | 0 | – | – |
| CCCCCCCCCCCCCCCC(=O)OC[C@H](O)[C@H]1OC(=O)C(O)=C1O | 95.7 | – | – |

Source: ChEMBL document CHEMBL1135591, “Synthesis and characterization of a series of novel monoacylated ascorbic acid derivatives, 6-O-acyl-2-O-alpha-D-glucopyranosyl-L-ascorbic acids, as skin antioxidants” (J Med Chem, 2002)
